Published values from different studies.
Protocols differ between the studies behind these lines.
JAK1: Tyrosine-protein kinase JAK1 (JAK1, Homo sapiens, UniProt P23458)
JAK1 JH1: Tyrosine-protein kinase JAK1, JH1 (JAK1, Homo sapiens, UniProt P23458)
JAK1 JH2: Tyrosine-protein kinase JAK1, JH2 (JAK1, Homo sapiens, UniProt P23458)

For CN1CCN(c2ccc(Nc3nccc(-c4cccc([N+](=O)[O-])c4)n3)cc2C(F)(F)F)CC1, the remaining binding was 0.25% (JAK1; binding; 10 µM).
CN(CCCC(F)(F)F)c1nccc(-c2cnn3ncccc23)n1 gave a remaining binding of 100% (JAK1 JH1; cell-free assay; competition with immobilised ligand; 1 µM).
With CCC(=O)N[C@H]1CC[C@@H](C(=O)N(C)c2ccc(-c3nc4ccccc4o3)cc2)C1 the remaining binding was 77% (JAK1 JH2; cell-free assay; competition with immobilised ligand; 1 µM).
With F[C@@H]1CCN(c2nccc(-c3cnn4ncccc34)n2)C1 the remaining binding was 100% (JAK1 JH1; cell-free assay; competition with immobilised ligand; 1 µM).
Cc1cnc(Nc2ccc(C(=O)N3CCC(N4CCCC4)CC3)cc2)nc1-c1cc2ccccc2s1 has a remaining binding of 0% (JAK1 JH2; binding; competition with immobilised ligand; 1 µM).
O=C(NCC1CCOCC1)c1n[nH]cc1NC(=O)c1c(F)cccc1F has a remaining binding of 90% (JAK1 JH2; binding; competition with immobilised ligand; 1 µM).
CC1=C(C#N)C(c2ccc3c(c2)c(NC(=O)c2ccccc2C)nn3C)C(C#N)=C(C)N1 has a remaining binding of 100% (JAK1 JH1; cell-free assay; competition with immobilised ligand; 1 µM).
For N[C@H]1CCN(c2nccc(-c3cnn4ncccc34)n2)C1, the remaining binding was 60% (JAK1; binding; 1 µM).
The remaining binding of O=C(NCCCN1CCOCC1)c1ccc(Nc2nccc(-c3cc4ccccc4s3)n2)cc1 is reported as 41% (JAK1 JH2; binding; competition with immobilised ligand; 1 µM).
With CS(=O)(=O)N1CCCC(NC(=O)[C@H](CCC2CCCCC2)NC(=O)c2ccc(CNC(=O)c3cnc4ccccn34)cc2)C1 (stereo partly shown) the remaining binding was 100% (JAK1 JH2; cell-free assay; competition with immobilised ligand; 0.1 µM).
The remaining binding of CN(C)c1ncc(F)c(-c2cnn3ncccc23)n1 is reported as 100% (JAK1 JH1; cell-free assay; competition with immobilised ligand; 1 µM).
Cc1nc(C2CCN(C(=O)c3ccc(OC(F)(F)F)cc3N)CC2)c2ncc(N3CCN(C)CC3)cc2n1 has a remaining binding of 95% (JAK1 JH1; cell-free assay; competition with immobilised ligand; 1 µM).
With O=C(c1ccc(Nc2ncc(Cl)c(-c3cc4ccccc4s3)n2)cc1)N1CCC(N2CCCC2)CC1 the remaining binding was 0.9% (JAK1 JH2; binding; competition with immobilised ligand; 1 µM).
For NS(=O)(=O)c1cc(NC(=O)C2(c3ccccc3Cl)CC2)ccc1Oc1cccc(Cl)c1, the remaining binding was 76% (JAK1 JH2; cell-free assay; competition with immobilised ligand; 1 µM).
CN(C)c1nccc(-c2cnn3ncccc23)n1 has a remaining binding of 53% (JAK1; binding; 1 µM).
For CNC(=O)[C@@H]1CC[C@@H](n2c(-c3ccc4cnccc4c3)nc3ccc(C(=O)NCc4cccc(C(N)=O)c4)cc32)C1, the remaining binding was 60% (JAK1 JH2; binding; competition with immobilised ligand; 1 µM).
With COc1ccc2c(c1)O[C@@H](c1ccc(OC)c(OC)c1)C[C@H]2NC(=O)C1(c2ccc3c(c2)OC(F)(F)O3)CC1 the remaining binding was 90% (JAK1 JH2; cell-free assay; competition with immobilised ligand; 1 µM).
With c1cnn2ncc(-c3ccnc(N4CCC45COC5)n3)c2c1 the remaining binding was 67% (JAK1; binding; 1 µM).
Nc1ncc2c(n1)-c1c([nH]c3ccc(C#CC4CC4)cc13)CCCC2 gave a remaining binding of 100% (JAK1 JH1; binding; competition with immobilised ligand; 1 µM).
